Reference: ChEMBL document CHEMBL1122863, “Renin inhibitors. Syntheses of subnanomolar, competitive, transition-state analogue inhibitors containing a novel analogue of statine” (J Med Chem, 1985)
Residues, ends and D or L forms follow the SMILES beside them.

Experiments:
[1] = molecular target: T1, Renin (Homo sapiens, UniProt P00797); experiment: Inhibition of human kidney renin
T1 sequence (P00797 whole entry): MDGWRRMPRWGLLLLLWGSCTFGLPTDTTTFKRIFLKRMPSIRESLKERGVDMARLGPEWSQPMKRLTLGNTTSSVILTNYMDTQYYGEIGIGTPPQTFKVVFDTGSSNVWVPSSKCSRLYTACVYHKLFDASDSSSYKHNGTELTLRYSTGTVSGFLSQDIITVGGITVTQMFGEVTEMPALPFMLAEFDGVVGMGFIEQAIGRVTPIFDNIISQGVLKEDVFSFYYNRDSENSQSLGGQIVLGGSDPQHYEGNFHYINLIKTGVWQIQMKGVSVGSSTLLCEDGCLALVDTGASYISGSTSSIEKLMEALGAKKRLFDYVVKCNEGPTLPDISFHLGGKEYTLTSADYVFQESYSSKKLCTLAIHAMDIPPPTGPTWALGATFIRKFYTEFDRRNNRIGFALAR
Summary of the method: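 Fluorometric assay with a synthetic tetradecapeptide substrate, pH 7.20 citrate/phosphate, 37 °C. Ki obtained by fitting to a competitive inhibition equation, sometimes from data pooled across two independent experiments. Reproducible within ±20%.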

[2] = molecular target: T1, Renin; experiment: Inhibition of human plasma renin; format: cell-free
Summary of the method: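 Renin in reconstituted lyophilized human plasma (high- or low-renin lots), acting on endogenous angiotensinogen. Angiotensin I was measured by radioimmunoassay at pH 7.4 phosphate, 37 °C, with 8-hydroxyquinoline or PMSF as angiotensinase inhibitor. Inhibitor stocks were 1.00×10⁻³ M in methanol or acetic acid. IC50 taken from several concentrations bracketing it.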

[3] = molecular target: Renin (Canis familiaris); experiment: Inhibition of Renin
[4] = organism: Mus musculus; experiment: The compound was tested for inhibition of mouse submaxillary renin.; format: functional
Summary of the method: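 Mouse submaxillary gland renin was run like the human kidney renin assay: synthetic tetradecapeptide substrate, fluorometric read-out, pH 7.20 citrate/phosphate, 37 °C. Ki came from a competitive inhibition fit.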

[5] = molecular target: T2, Rhizopuspepsin (Rhizopus microsporus var. chinensis, UniProt P06026); experiment: Inhibition of rhizopuspepsin
T2 sequence (P06026 whole entry): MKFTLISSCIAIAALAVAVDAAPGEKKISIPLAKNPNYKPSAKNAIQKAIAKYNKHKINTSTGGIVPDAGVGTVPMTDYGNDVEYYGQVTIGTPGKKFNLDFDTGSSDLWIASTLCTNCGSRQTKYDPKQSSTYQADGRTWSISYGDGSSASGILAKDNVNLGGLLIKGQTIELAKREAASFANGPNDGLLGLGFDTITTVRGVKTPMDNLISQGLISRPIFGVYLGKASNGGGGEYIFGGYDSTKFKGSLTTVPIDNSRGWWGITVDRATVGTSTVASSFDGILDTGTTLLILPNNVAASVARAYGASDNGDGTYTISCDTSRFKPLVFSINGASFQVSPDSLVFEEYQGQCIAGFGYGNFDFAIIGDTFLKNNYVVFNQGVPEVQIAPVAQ
Summary of the method: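 IC50 came from several inhibitor concentrations and was converted to Ki by the Cha equation, assuming competitive inhibition.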

[6] = molecular target: Pepsin A (Sus scrofa, UniProt P00791); experiment: The compound was tested for inhibition of porcine pepsin.
Pepsin A, sequence (P00791 whole entry): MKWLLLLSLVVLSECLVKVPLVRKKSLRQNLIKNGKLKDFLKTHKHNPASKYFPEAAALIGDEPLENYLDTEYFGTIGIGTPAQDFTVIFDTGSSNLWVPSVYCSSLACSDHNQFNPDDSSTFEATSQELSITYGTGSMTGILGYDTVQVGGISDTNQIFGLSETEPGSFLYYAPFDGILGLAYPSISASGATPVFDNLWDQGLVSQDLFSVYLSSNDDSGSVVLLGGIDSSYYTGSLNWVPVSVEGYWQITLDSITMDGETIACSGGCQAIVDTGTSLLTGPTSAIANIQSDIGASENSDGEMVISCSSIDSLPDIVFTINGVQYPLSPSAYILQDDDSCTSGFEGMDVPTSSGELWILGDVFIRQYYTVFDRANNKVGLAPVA

SMILES	Ki [1] [nM]	IC50 [2] [nM]	IC50 [3] [nM]	Ki [4] [nM]	Ki [5] [nM]	Ki [6] [nM]
CC(C)C[C@H](NC(=O)C[C@H](O)[C@H](Cc1ccccc1)NC(=O)[C@H](Cc1c[nH]cn1)NC(=O)COc1ccccc1)C(=O)N[C@@H](Cc1ccccc1)C(N)=O	580	> 1000	> 1000			
CC(C)CC(=O)N[C@@H](Cc1c[nH]cn1)C(=O)N1CCC[C@H]1C(=O)N[C@@H](Cc1ccccc1)C(=O)N[C@@H](Cc1c[nH]cn1)C(=O)N[C@@H](CC1CCCCC1)C(O)CC(=O)N[C@@H](CC(C)C)C(=O)N[C@@H](Cc1ccccc1)C(N)=O (some centres not stated) (HELM PEPTIDE1{[CC(C)CC(=O)[*:2]].H.P.F.H.[O=C(CC(O)[C@H](CC1CCCCC1)N[*:1])[*:2]].L.F.[am]}$$$$V2.0)				2.1	230	28
CC(C)C[C@H](NC(=O)C[C@H](O)[C@H](CC1CCCCC1)NC(=O)[C@H](Cc1c[nH]cn1)NC(=O)COc1ccccc1)C(=O)N[C@@H](Cc1ccccc1)C(N)=O	14	1000	> 1000			
CC(C)C[C@H](NC(=O)C[C@H](O)[C@H](CC(C)C)NC(=O)[C@H](Cc1c[nH]cn1)NC(=O)COc1ccccc1)C(=O)N[C@@H](Cc1ccccc1)C(N)=O (HELM PEPTIDE1{[O=C(COc1ccccc1)[*:2]].H.[CC(C)C[C@H](N[*:1])[C@@H](O)CC(=O)[*:2]].L.F.[am]}$$$$V2.0)	4100					
CC(C)CC(=O)N[C@@H](Cc1c[nH]cn1)C(=O)N1CCC[C@H]1C(=O)N[C@@H](Cc1ccccc1)C(=O)N[C@@H](Cc1c[nH]cn1)C(=O)N[C@@H](CC(C)C)[C@@H](O)CC(=O)N[C@@H](CC(C)C)C(=O)N[C@@H](Cc1ccccc1)C(N)=O (HELM PEPTIDE1{[CC(C)CC(=O)[*:2]].H.P.F.H.[CC(C)C[C@H](N[*:1])[C@@H](O)CC(=O)[*:2]].L.F.[am]}$$$$V2.0)				14	200	27

The next lines start with results.

Ki [1] [nM]	IC50 [2] [nM]	IC50 [3] [nM]	SMILES	Ki [4] [nM]	Ki [5] [nM]	Ki [6] [nM]
0.52	0.76	9.5	CCOC(=O)N[C@@H](Cc1ccccc1)C(=O)N[C@@H](Cc1c[nH]cn1)C(=O)N[C@@H](CC1CCCCC1)[C@@H](O)CC(=O)N[C@@H](CC(C)C)C(=O)N[C@@H](Cc1ccccc1)C(N)=O (HELM PEPTIDE1{[CCOC(=O)[*:2]].F.H.[O=C(C[C@H](O)[C@H](CC1CCCCC1)N[*:1])[*:2]].L.F.[am]}$$$$V2.0)			
1.1	5.1	20	CC(C)C[C@H](NC(=O)C[C@H](O)[C@H](CC1CCCCC1)NC(=O)[C@H](Cc1c[nH]cn1)NC(=O)[C@H](Cc1ccccc1)NC(=O)OC(C)C)C(=O)N[C@@H](Cc1ccccc1)C(N)=O (HELM PEPTIDE1{[CC(C)OC(=O)[*:2]].F.H.[O=C(C[C@H](O)[C@H](CC1CCCCC1)N[*:1])[*:2]].L.F.[am]}$$$$V2.0)			
0.88	2.2	13	CC(C)C[C@H](NC(=O)C[C@H](O)[C@H](CC1CCCCC1)NC(=O)[C@H](Cc1c[nH]cn1)NC(=O)[C@H](Cc1ccccc1)NC(=O)OC(C)(C)C)C(=O)N[C@@H](Cc1ccccc1)C(N)=O (HELM PEPTIDE1{[CC(C)(C)OC(=O)[*:2]].F.H.[O=C(C[C@H](O)[C@H](CC1CCCCC1)N[*:1])[*:2]].L.F.[am]}$$$$V2.0)			
